Results from article PMC2670241 (Journal of neurochemistry, 2009).

Columns and labels:
MOR32-11 = MOR32-11 (Mus musculus, UniProt Q8VF06); format: cell-based; conditions: for activation / activation at 3 µM / activation at 10 µM / activation at 30 µM: read-out: Response normalized to the response of the same oocyte to 100 μM nonanoic acid
MOR23-1 = MOR23-1 (Mus musculus, UniProt Q8VG01); format: cell-based; conditions: read-out: Response normalized to the response of the same oocyte to 100 μM nonanoic acid
MOR40-4 (S83) = conditions: ref Malnic et al., 1999; cited from earlier work
MOR174-9 (mOR-EG) [1] = target: T1, MOR174-9 (mOR-EG) (Mus musculus, UniProt Q920P2); format: cell-based; conditions: each at 100 μM, 15 sec application
T1 sequence (Q920P2 1-313): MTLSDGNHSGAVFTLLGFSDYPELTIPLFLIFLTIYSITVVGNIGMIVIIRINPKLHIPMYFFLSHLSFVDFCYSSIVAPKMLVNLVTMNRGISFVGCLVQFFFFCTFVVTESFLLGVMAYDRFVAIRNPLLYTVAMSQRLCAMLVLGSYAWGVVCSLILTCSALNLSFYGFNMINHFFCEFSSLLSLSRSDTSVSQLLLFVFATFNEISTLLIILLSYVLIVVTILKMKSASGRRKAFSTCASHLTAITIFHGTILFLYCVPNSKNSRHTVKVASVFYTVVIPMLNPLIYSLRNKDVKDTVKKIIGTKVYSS

[2] = test system: oocytes expressing Gαolf and CFTR, but no receptor; assay: Control oocytes expressing Gαolf and CFTR, but no receptor; format: cell-based, Xenopus laevis; conditions: 100 μM, 15 sec application
Method in brief: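 Xenopus oocytes were defolliculated with collagenase B for 2 h at room temperature and injected with human Gαolf (10 ng) and CFTR (1 ng) cRNA in 23 nl water, with no receptor. Under voltage clamp in ND96 (pH 7.5), test compounds from 1 M DMSO stocks, diluted in ND96, were applied for 15 sec. 1 mM IBMX served as receptor-independent CFTR activator. Read-out was current.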

MOR174-9 (mOR-EG) [3] = target: T1, MOR174-9 (mOR-EG); conditions: ref Abaffy et al., 2006; cited from earlier work

Chain of MOR32-11 (Q8VF06 1-312): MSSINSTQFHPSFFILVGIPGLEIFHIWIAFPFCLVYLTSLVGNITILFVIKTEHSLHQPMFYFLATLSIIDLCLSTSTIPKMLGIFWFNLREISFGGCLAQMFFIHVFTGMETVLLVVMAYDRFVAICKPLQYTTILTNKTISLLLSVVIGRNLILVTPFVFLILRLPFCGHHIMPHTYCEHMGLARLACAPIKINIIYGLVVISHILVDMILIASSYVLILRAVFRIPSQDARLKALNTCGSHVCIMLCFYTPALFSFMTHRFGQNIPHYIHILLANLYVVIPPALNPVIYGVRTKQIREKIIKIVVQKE

| SMILES | activation (MOR32-11) [%] | activation (MOR23-1) [%] | activation at 3 µM (MOR32-11) [%] | activation at 10 µM (MOR32-11) [%] | activation at 30 µM (MOR32-11) [%] | further results |
| --- | --- | --- | --- | --- | --- | --- |
| O=C(O)CCCCCCCBr [8-Bromo-octanoic acid, 8-bromooctanoic acid] | 0 | 32 ± 6 | – | – | – | Response of MOR40-4 (S83) to odorant (previously shown) (MOR40-4 (S83)): respond; activation at 3 µM (MOR23-1): 0%; activation at 10 µM (MOR23-1): 0%; activation at 30 µM (MOR23-1): 43 ± 8% |
| C=C(C)[C@H]1CC=C(C)C(=O)C1 [(+) carvone] | – | – | – | – | – | Response of MOR174-9 to odorant (MOR174-9 (mOR-EG) [1]): does not respond |
| C=C(C)[C@@H]1CC=C(C)C(=O)C1 [(−) carvone] | – | – | – | – | – | Response of MOR174-9 to odorant (MOR174-9 (mOR-EG) [1]): does not respond |
| CCCCCCCCCC=O [Decanal] | 23 ± 5 | 0 | 0 | 0 | 0 | – |
| CCCCCCCCC=O [Nonanal] | 32 ± 6 | 0 | 0 | 0 | 0 | – |
| CCCCCCCCC(=O)O [Nonanoic acid] | 100 | 100 | 0 | 25 ± 4 | 61 ± 8 | Response of MOR40-4 (S83) to odorant (previously shown) (MOR40-4 (S83)): respond; activation at 3 µM (MOR23-1): 0%; activation at 10 µM (MOR23-1): 11 ± 4%; activation at 30 µM (MOR23-1): 48 ± 8% |
| CCCCCCCC=O [Octanal] | 22 ± 6 | 198 ± 27 | 0 | 0 | 0 | activation at 3 µM (MOR23-1): 35 ± 5%; activation at 10 µM (MOR23-1): 76 ± 13%; activation at 30 µM (MOR23-1): 107 ± 7% |
| CCCCCCCC(=O)O [Octanoic acid] | 76 ± 6 | 178 ± 29 | 0 | 27 ± 7 | 83 ± 14 | Response of MOR40-4 (S83) to odorant (previously shown) (MOR40-4 (S83)): respond; activation at 3 µM (MOR23-1): 70 ± 11%; activation at 10 µM (MOR23-1): 112 ± 17%; activation at 30 µM (MOR23-1): 158 ± 12% |
| CCCCCCCCO [Octanol] | 0 | 100 ± 6 | – | – | – | activation at 10 µM (MOR23-1): 23 ± 2%; activation at 30 µM (MOR23-1): 68 ± 13% |
| CCCCO [butanol] | – | – | – | – | – | Response of MOR174-9 to odorant (MOR174-9 (mOR-EG) [1]): does not respond |
| CCOc1cc(C=O)ccc1O [ethyl vanillin] | – | – | – | – | – | Response of MOR174-9 to odorant (MOR174-9 (mOR-EG) [1]): responds; Response of oocytes expressing Gαolf and CFTR, but no receptor [2]: do not respond |
| C=CCc1ccc(O)c(OC)c1 [eugenol] | – | – | – | – | – | Response of MOR174-9 to odorant (MOR174-9 (mOR-EG) [1]): responds; Response of oocytes expressing Gαolf and CFTR, but no receptor [2]: do not respond |
| CC(C)=CCC/C(C)=C/CO [geraniol] | – | – | – | – | – | Response of MOR174-9 to odorant (MOR174-9 (mOR-EG) [1]): does not respond |
| COc1ccccc1O [guaiacol] | – | – | – | – | – | Response of MOR174-9 to odorant (MOR174-9 (mOR-EG) [1]): does not respond |
| C/C=C/c1ccc(OC)c(OC)c1 [methylisoeugenol] | – | – | – | – | – | Antagonism of the response to eugenol of MOR174-9 expressed in oocytes (MOR174-9 (mOR-EG) [3]): can antagonize |
| CCCCCCCCCO [nonanol] | – | – | – | – | – | Response of MOR40-4 (S83) to odorant (previously shown) (MOR40-4 (S83)): respond |
| COc1cc(C=O)ccc1O [vanillin] | – | – | – | – | – | Response of MOR174-9 to odorant (MOR174-9 (mOR-EG) [1]): responds; Response of oocytes expressing Gαolf and CFTR, but no receptor [2]: do not respond |

The next lines start with results.

| activation (MOR32-11) [%] | activation (MOR23-1) [%] | activation at 3 µM (MOR32-11) [%] | activation at 10 µM (MOR32-11) [%] | activation at 30 µM (MOR32-11) [%] | SMILES | further results |
| --- | --- | --- | --- | --- | --- | --- |
| 0 | 61 ± 7 | – | – | – | O=C(O)CCCCCBr [6-Bromo-hexanoic acid, 6-bromohexanoic acid] | activation at 3 µM (MOR23-1): 0%; activation at 10 µM (MOR23-1): 0%; activation at 30 µM (MOR23-1): 22 ± 6% |
| 60 ± 4 | 0 | 0 | 0 | 0 | O=C(O)CCCCCCCCCBr [10-Bromo-decanoic acid, 10-bromodecanoic acid] | – |
| 27 ± 10 | 0 | 0 | 0 | 0 | O=C(O)CCCCCCCCCCBr [11-Bromo-undecanoic acid] | – |
| 6 ± 2 | 0 | – | – | – | O=C(O)CCCCCCCCCCCBr [12-Bromo-dodecanoic acid] | – |
| 122 ± 8 | 0 | 0 | 13 ± 3 | 0 | CCCCCCCCCC(=O)O [Decanoic acid] | – |
| 25 ± 3 | 0 | 0 | 0 | 0 | CCCCCCCCCCCC=O [Dodecanal] | – |
| – | – | 0 | 0 | 0 | CCCCCCCCCCCC(=O)O [Dodecanoic acid] | – |
| 35 ± 6 | 64 ± 10 | 0 | 13 ± 5 | 40 ± 12 | CCCCCCC(=O)O [Heptanoic acid] | Saturation of dose-response at MOR32-11 (MOR32-11; up to a concentration of 1 mM, data not shown): failed to saturate; activation at 3 µM (MOR23-1): 0%; activation at 10 µM (MOR23-1): 10 ± 3%; activation at 30 µM (MOR23-1): 17 ± 4% |
| 16 ± 3 | 0 | 0 | 0 | 0 | CCCCCCCCCCC=O [Undecanal] | – |
| 0 | 0 | – | – | – | O=C(O)CCCCCCCCCC(=O)O [Undecanedioic acid] | – |
| 98 ± 22 | 0 | 0 | 0 | 26 ± 8 | CCCCCCCCCCC(=O)O [Undecanoic acid] | – |
| 6 ± 2 | 0 | – | – | – | CCCCCCCCCCCO [Undecanol] | – |
